Measurements of several laboratories.
Each line is one published result; the experiments were not run side by side.
PLCD1: 1-phosphatidylinositol 4,5-bisphosphate phosphodiesterase delta-1 (PLCD1, Homo sapiens, UniProt P51178)
FLT3: Receptor-type tyrosine-protein kinase FLT3 (FLT3, Homo sapiens, UniProt P36888)
CSNK1D: Casein kinase I isoform delta (CSNK1D, Homo sapiens, UniProt P48730)
HTR2B: 5-hydroxytryptamine receptor 2B (HTR2B, Homo sapiens, UniProt P41595)
FLT3 ITD: Receptor-type tyrosine-protein kinase FLT3 (FLT3, Homo sapiens, UniProt P36888, ITD)

Compound	target	read-out	action	method	endpoint	result
COc1ccc(C(=O)CC(SCc2ccc(Cl)cc2)C(=O)O)cc1 (centres unmarked)	PLCD1	ligand displacement		FP	Ki	> 1000 µM
CN(C)CCNC(=O)c1ccc(-c2nc3ccc4[nH]ncc4c3c3c2CCCCC3)c(F)c1	FLT3	enzyme activity	inhibitor		IC50	0.053 µM
CCOc1cccc(C(=O)CC(SCc2ccc(Cl)cc2)C(=O)O)c1 (centres unmarked)	PLCD1	ligand displacement		FP	Ki	474 µM
c1ccc(-c2nnc(NCc3ccccn3)o2)cc1	CSNK1D	binding		SPR	Kd	> 50 µM
COc1cccc(C(=O)CC(SCc2ccc(Cl)cc2)C(=O)O)c1 (centres unmarked)	PLCD1	ligand displacement		FP	Ki	> 1000 µM
CN(C)CCNC(=O)c1ccc(-c2nc3ccc4[nH]ncc4c3c3c2CCCC3)cc1	Receptor-type tyrosine-protein kinase FLT3 (FLT3, Homo sapiens, UniProt P36888, F691L)	enzyme activity	inhibitor		IC50	0.157 µM
N#Cc1ccccc1C#CCO	CSNK1D	binding		SPR	Kd	> 50 µM
COc1cc2c3c(c1OC)-c1c(OC)ccc(O)c1CC3N(C)CC2 (centres unmarked)	HTR2B	ligand displacement		radioligand	Ki	1.42 µM
CCOc1ccc(-c2cc(C(=O)O)c(-c3ccc(Cl)cc3)o2)cc1	PLCD1	ligand displacement		FP	Ki	> 100 µM
CN(C)CCN(C)C(=O)c1ccc(-c2nc3ccc4[nH]ncc4c3c3c2CCCCC3)cc1	FLT3 ITD	enzyme activity	inhibitor		IC50	> 1 µM
c1cc(CN2CCCNCCNCCCNCC2)ccc1CN1CCCNCCNCCCNCC1	CSNK1D	binding		SPR	Kd	> 50 µM
Cc1n[nH]c2ccc3nc(-c4ccc(C(=O)NCCN(C)C)cc4)c4c(c3c12)CCC(F)(F)C4	FLT3 ITD	enzyme activity	inhibitor		IC50	0.355 µM
COc1cc2c3c(c1OC)-c1c(OC)ccc(Br)c1CC3N(C)CC2 (centres unmarked)	5-hydroxytryptamine receptor 2C (HTR2C, Homo sapiens, UniProt P28335)	cell-free assay		radioligand	Ki	2.2 µM
O=C(NC1CCCCC1)C(=O)c1c[nH]c2ccccc12	CSNK1D	binding		SPR	Kd	5.7 µM
Cc1n[nH]c2ccc3nc(-c4ccc(C(=O)NCCN(C)C)cc4F)c4c(c3c12)CCCC4	Receptor-type tyrosine-protein kinase FLT3 (FLT3, Homo sapiens, UniProt P36888, D835Y)	enzyme activity	inhibitor		IC50	0.005 µM
CCOc1ccc(C(=O)CC(SCc2ccccc2)C(=O)O)cc1 (centres unmarked)	PLCD1	ligand displacement		FP	Ki	> 1000 µM
CNC(=O)c1ccc(OC)c(Br)c1	CSNK1D	binding		SPR	Kd	> 50 µM
Cc1n[nH]c2ccc3nc(-c4ccc(C(=O)NCCN(C)C)cn4)c4c(c3c12)CCCCC4	FLT3 ITD	enzyme activity	inhibitor		IC50	0.419 µM
CCOc1cccc(C(=O)CC(SCc2cccc(Br)c2)C(=O)O)c1 (centres unmarked)	PLCD1	ligand displacement		FP	Ki	605 µM
CNc1cncc(Cl)n1	CSNK1D	binding		SPR	Kd	> 50 µM
COc1cc2c3c(c1OC)-c1c(OC)ccc(N4CCOCC4)c1CC3N(C)CC2 (centres unmarked)	HTR2B	ligand displacement		radioligand	Ki	0.773 µM
CN(C)CCN(C)C(=O)c1ccc(-c2nc3ccc4[nH]ncc4c3c3c2CCCCC3)cn1	FLT3 ITD	enzyme activity	inhibitor		IC50	> 1 µM
CN(C)C(=O)c1cc2cnc(Nc3ccc(C(=O)NCCCCCCOc4cccc5c4C(=O)N(C4CCC(=O)NC4=O)C5=O)cc3)nc2n1C1CCCC1 (centres unmarked)	Aurora kinase C (AURKC, Homo sapiens, UniProt Q9UQB9)	binding		competition with immobilised ligand	Kd	< 0.2 µM
CCOc1ccc(C(=O)CC(SCc2ccc(F)cc2)C(=O)O)cc1 (centres unmarked)	PLCD1	ligand displacement		FP	Ki	> 1000 µM
COCc1n[nH]c(N)c1-c1ccc(Cl)cc1	CSNK1D	binding		SPR	Kd	> 50 µM
Cc1n[nH]c2ccc3nc(-c4ccc(C(=O)NCCN(C)C)cc4)c4c(c3c12)CCCCC4	FLT3	enzyme activity	inhibitor		IC50	0.099 µM
CCOc1ccc(C(=O)CC(SCc2ccccc2Br)C(=O)O)cc1 (centres unmarked)	PLCD1	ligand displacement		FP	Ki	> 1000 µM
CSCC[C@H](NC(C)=O)C(=O)N[C@@H](CC(=O)O)C(=O)N[C@@H](Cc1ccccc1)C(N)=O	Gastrin/cholecystokinin type B receptor (CCKBR, Homo sapiens, UniProt P32239)	β-arrestin recruitment	agonist		EC50	18.7 µM
COc1cc(C(C)=O)c(F)cc1O	CSNK1D	binding		SPR	Kd	> 50 µM
